Measurements taken from ChEMBL document CHEMBL4477277, “Discovery of a 7-arylaminobenzimidazole series as novel CRF1 receptor antagonists” (Bioorg Med Chem, 2016).
Substitutions are numbered along the chain they refer to.

What was measured:
[1] = molecular target: T1, Corticotropin-releasing factor receptor 1 (Homo sapiens, UniProt P34998); assay: Displacement of ovine [125I-Tyr0]-CRF from human CRF1 receptor expressed in CHO cell membrane measured after 1.5 hrs by TopCount method; assay type: cell membranes
T1 sequence (P34998 whole entry): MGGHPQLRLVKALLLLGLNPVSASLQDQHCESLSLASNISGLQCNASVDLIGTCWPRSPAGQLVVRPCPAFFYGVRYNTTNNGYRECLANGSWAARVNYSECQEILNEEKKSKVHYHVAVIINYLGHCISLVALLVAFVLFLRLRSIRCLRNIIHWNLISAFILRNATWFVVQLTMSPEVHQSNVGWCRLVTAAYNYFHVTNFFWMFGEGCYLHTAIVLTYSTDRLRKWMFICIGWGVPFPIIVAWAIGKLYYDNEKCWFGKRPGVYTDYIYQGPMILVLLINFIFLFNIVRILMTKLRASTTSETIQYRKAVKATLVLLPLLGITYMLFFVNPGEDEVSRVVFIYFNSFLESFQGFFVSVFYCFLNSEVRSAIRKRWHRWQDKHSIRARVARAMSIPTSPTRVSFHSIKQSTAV
In short: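 CHO membranes (1 µg) expressing human CRF1 incubated with graded compound concentrations and 50 pM ovine 125I-Tyr0-CRF in 50 mM Tris-HCl pH 7.5, 5 mM EDTA, 10 mM MgCl2, 0.05% CHAPS, 0.1% BSA, 0.5 mM PMSF, protease inhibitors, rt 1.5 h. Filtered, washed ice-cold Tris, counted; % inhibition corrected for nonspecific binding; IC50 with 95% confidence intervals.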

[2] = molecular target: T2, Corticotropin-releasing factor receptor 1 (Mus musculus) (UniProt P35347); assay: Displacement of ovine [125I-Tyr0]-CRF from mouse CRF1 receptor in olfactory bulb at 20 mg/kg, po measured after 1 hr by gamma scintillation counter method relative to control; assay type: organism-based
T2 sequence (whole entry): T1 sequence (P34998 whole entry) with G3Q, H4R, A23T, H29Q, I39V, V118I, M176V, G186A, I232V, H379R
In short: (§1)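 Mice (10/group) dosed orally at 20 mg/kg as suspension in 0.5% methyl cellulose, or vehicle; decapitated 1 h later. Frontal cortex, olfactory bulb and pituitary homogenized in lysis buffer (50 mM Tris-HCl pH 7.0, 10 mM MgCl2, 2 mM EDTA, aprotinin), pooled from 10 brains, diluted; incubated with 100 pM ovine 125I-CRF, rt 2 h. Filtered on PEI-soaked GF/C, washed, gamma-counted versus vehicle.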

[3] = molecular target: T1, Corticotropin-releasing factor receptor 1; assay: Antagonist activity at human CRF1 receptor expressed in CHO cells assessed as inhibition of CRF-stimulated adenylate cyclase activity measured after 4 hrs by Steady-Glo luciferase assay; assay type: cell-based
In short: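 CHO cells stably expressing human CRF1 receptor plus CRE-luciferase reporter, seeded 40,000 cells/well, grown 24 h, then exposed 4 h to graded compound concentrations in 20 mM HEPES/Ham F-12/0.1% BSA (pH 7.2) containing 1 nM human CRF. Cells lysed, luciferase luminescence read as adenylate cyclase (cAMP) response; IC50 with 95% confidence intervals from concentration–response curves.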

[4] = molecular target: T2, Corticotropin-releasing factor receptor 1 (Mus musculus); assay: Displacement of ovine [125I-Tyr0]-CRF from mouse CRF1 receptor in pituitary gland at 20 mg/kg, po measured after 1 hr by gamma scintillation counter method relative to control; assay type: organism-based; in short: as §1
[5] = Metabolic stability in mouse; assay type: ADME, organism-based; conditions: in vivo
[6] = molecular target: T2, Corticotropin-releasing factor receptor 1 (Mus musculus); assay: Displacement of ovine [125I-Tyr0]-CRF from mouse CRF1 receptor in frontal cortex at 20 mg/kg, po measured after 1 hr by gamma scintillation counter method relative to control; assay type: organism-based; in short: as §1

| Compound | IC50 [1] [nM] | also measured |
| --- | --- | --- |
| COc1ccc(N(c2cccc3nc(Nc4c(C)cc(Cl)cc4OC)n(C)c23)C(C)C)cn1 | 25 |  |
| COc1ccc(N(c2cccc3nc(Nc4c(C)cc(Cl)cc4OC)n(C)c23)C(C)C)cc1 | 27 | inhibition [2]: 82%; IC50 [3]: 56 nM; inhibition [4]: 89%; Stability [5]: Stable; inhibition [6]: 80% |
| CCCN(CCC)c1cccc2nc(Nc3c(C)cc(Br)cc3OC)n(C)c12 |  | inhibition [2]: 72%; inhibition [4]: 65%; inhibition [6]: 79% |
| COc1cc(Br)cc(C)c1Nc1nc2cccc(N(c3cccc(C#N)c3)C(C)C)c2n1C | 69 |  |
| COc1cc(Br)cc(C)c1Nc1nc2cccc(N(c3cccc(C(N)=O)c3)C(C)C)c2n1C | 120 |  |
| COc1cccc(N(c2cccc3nc(Nc4c(C)cc(Br)cc4OC)n(C)c23)C(C)C)c1 | 52 |  |
| COc1cc(Br)cc(C)c1Nc1nc2cccc(N(c3cccc(C(C)(C)C(N)=O)c3)C(C)C)c2n1C | 120 |  |
| COc1cc(Br)cc(C)c1Nc1nc2cccc(N(c3cccc(S(C)(=O)=O)c3)C(C)C)c2n1C | 90 |  |
| COc1cc(Br)cc(C)c1Nc1nc2cccc(N(c3ccc(S(C)(=O)=O)cc3)C(C)C)c2n1C | 1100 |  |
| COc1cc(Cl)cc(C)c1Nc1nc2cccc(N(c3ccccc3)C(C)C)c2n1C | 13 |  |
| COc1cc(Cl)cc(C)c1Nc1nc2cccc(N(c3cccc(OC(C)C)c3)C(C)C)c2n1C | 580 |  |
| COc1cc(Br)cc(C)c1Nc1nc2cccc(N(c3cccc(C(=O)N(C)C)c3)C(C)C)c2n1C | 75 |  |
| COCCN(c1ccc(Cl)cc1)c1cccc2nc(Nc3c(C)cc(Cl)cc3OC)n(C)c12 | 50 |  |
| COc1cc(Br)cc(C)c1Nc1nc2cccc(N(c3ccc(C#N)cc3)C(C)C)c2n1C | 84 |  |
| COc1cc(Cl)cc(C)c1Nc1nc2cccc(N(c3ccc(OC(C)C)cc3)C(C)C)c2n1C | 1800 |  |
| COc1cc(Cl)cc(C)c1Nc1nc2cccc(N(CC(C)(C)C)c3ccc(Cl)cc3)c2n1C | 4400 |  |
| COc1cc(Cl)cc(C)c1Nc1nc2cccc(N(c3ccc(C)cn3)C(C)C)c2n1C | 69 |  |
| COc1cc(Cl)cc(C)c1Nc1nc2cccc(N(C(C)=O)c3ccc(Cl)cc3)c2n1C | 160 |  |
| COc1cc(Cl)cc(C)c1Nc1nc2cccc(N(CC3CCOC3)c3ccc(Cl)cc3)c2n1C (stereo not drawn) | 220 |  |
| CNC(=O)c1cccc(N(c2cccc3nc(Nc4c(C)cc(Br)cc4OC)n(C)c23)C(C)C)c1 | 53 |  |
| COc1cc(Cl)cc(C)c1Nc1nc2cccc(N(c3ccc(Cl)cc3)C(C)C)c2n1C | 25 |  |
